CHO-K1 Ca PAM: M1 PAM counterscreen hit in parental CHO-K1 cells; 0.02% of 360,000 active; ATP EC20, Fluo-8 calcium fluorescence; 0% at ATP EC20, 100% at ATP max; AID 602247; activation, % at 3 µM;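 active means activation above the run cutoff, the mean activation of all test compounds plus 3 SD, cut at about 40% in these data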;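 further: peak over basal fluorescence ratio in a 140 s read after ATP addition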
CHRM5 antagonist: blocks acetylcholine activation of human M5 receptor; 0.59% of 360,000 active; inhibition, % at 3 µM; CHO-hM5 cells, Fluo-8 calcium fluorescence, ACh EC80; P08912;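 active means inhibition above a per-plate cutoff, the mean of that plate's test compounds plus 3 SD, cut at about 27% in these data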;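 further: 0% = acetylcholine EC80 with DMSO and 100% = DMSO without agonist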
Target sequence (P08912 whole entry, looked up): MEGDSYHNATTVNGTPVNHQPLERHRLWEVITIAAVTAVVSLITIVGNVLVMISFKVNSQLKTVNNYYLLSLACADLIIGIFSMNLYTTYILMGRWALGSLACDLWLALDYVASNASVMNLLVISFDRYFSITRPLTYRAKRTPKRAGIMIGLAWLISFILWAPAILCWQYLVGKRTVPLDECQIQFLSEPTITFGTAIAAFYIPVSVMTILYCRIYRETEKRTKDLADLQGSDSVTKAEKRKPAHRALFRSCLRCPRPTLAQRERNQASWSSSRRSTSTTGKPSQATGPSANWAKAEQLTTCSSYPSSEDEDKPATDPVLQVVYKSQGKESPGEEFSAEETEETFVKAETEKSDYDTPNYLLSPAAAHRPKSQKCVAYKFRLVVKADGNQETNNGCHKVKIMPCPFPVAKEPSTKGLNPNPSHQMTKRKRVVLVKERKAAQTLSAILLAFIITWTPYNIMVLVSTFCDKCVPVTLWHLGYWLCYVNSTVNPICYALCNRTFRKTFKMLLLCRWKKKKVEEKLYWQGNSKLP
M5 PAM: potentiates acetylcholine response at human M5 receptor | CHO-K1 hM5, Fluo-8 calcium, ACh EC20 PAM; 0% = ACh EC20, 100% = ACh EC100 | 0.3% of 360,000 active | activation, % at 3 µM | AID 624038;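 active means activation above the run cutoff, the mean activation of all test compounds plus 3 SD, cut at about 18% in these data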
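System: CHO-K1 cell line with stable human muscarinic M5 receptor expression | Also added: EC20 acetylcholine as agonist stimulus | Compound: One concentration, 3 µM final (nominal) | Timing: Fluo-8 loading 80 min at 37 °C plus 30 min room temperature | Measured by: Fluo-8 calcium dye fluorescence, kinetic read | Read-out basis: % activation, ACh-normalized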
CHRM5 agonist: agonists of human muscarinic M5 receptor (CHRM5); P08912; CHO-K1 hM5 cells, Fluo-8 calcium fluorescence; 0% DMSO wells, 100% maximal acetylcholine response; activation, % at 3 µM; 0.19% of 360,000 active; AID 624037;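 active means activation above the run's mean over test compounds plus 3 SD, cut at about 23% in these data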;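 further: signal is peak over basal fluorescence ratio across the kinetic read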
M1 ag parental: counter-screen for M1 agonists: effect in parental CHO-K1 cells. Fluo-8 calcium fluorescence; scaled to maximal ATP response, vehicle zero. activation, % at 3 µM. 0.48% of 360,000 active. AID 602248; in the data active means activation above about 15%;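 further: untransfected CHO-K1 host cells lacking M1 receptor as counterscreen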
CHO-K1 Ca antag: nonselective inhibitor or artifact in parental CHO-K1 cells. ATP-induced calcium, Fluo-8 fluorescence. inhibition, % at 3 µM. 0.6% of 360,000 active;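 active means inhibition above a per-plate cutoff, the plate's mean sample inhibition plus 3 SD, cut at about 24% in these data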;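 further: 0% = DMSO plus EC80 ATP and 100% = DMSO alone without ATP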
* hit, by the source's call. The list is not random: actives were taken first. Their share in the collection is about 1.7%.

SMILES | CHO-K1 Ca PAM | CHRM5 antagonist | M5 PAM | CHRM5 agonist | M1 ag parental | CHO-K1 Ca antag
Cc1ccc(S(=O)(=O)NCc2ccncc2)cc1C | -5 | 26 | -15 | 0 | 13 | 18
CCOC(=O)/C(=C/c1c2ccccc2cc2ccccc12)NC(=O)c1ccccc1 | 4 | -5 | -9 | -5 | 0 | 3
COC(=O)Cn1c(=NC(=O)C(C)(C)C)sc2c(C)cc(C)cc21 | -1 | -1 | 1 | 0 | 1 | -5
CN(C)C(C)(C)C#CCC(c1ccccc1)c1ccccc1 | 5 | 46* | -20 | -8 | 2 | -4
Cc1cc(-n2[nH]c(C)c(C)c2=O)nc(-c2ccccc2O)n1 | -7 | 42* | 37* | 0 | 2 | 14
Cc1ccc(O)c(NC(=S)NC(=O)Cc2ccc(Cl)cc2)c1 | -20 | 81* | -31 | 61* | 58* | 90*
CC1(C(=O)NCc2ccccc2)CCC(=O)N1CCc1c[nH]c2ccccc12 (stereo unspecified) | -9 | 1 | -1 | 5 | 1 | 31*
CN(CC(=O)Nc1ccc(S(=O)(=O)N2CCCC2)cc1)CC(=O)Nc1cccc(F)c1 | 6 | 7 | 0 | 2 | 18* | 2
Cc1cc(NC(=O)c2ccc3c(c2)C(=O)N(C2CCCCC2)C3=O)no1 | 13 | -1 | 1 | -1 | 0 | -10
COc1ccc(C(CC(=O)N2CCCC2)C(C)C)cc1 (stereo unspecified) | 7 | 3 | 0 | -2 | -1 | -5
COc1ccc(CC(=O)Nc2cccc(-c3nnc(-c4ccc(C)cc4)o3)c2)cc1OC | 9 | -3 | -5 | 4 | 3 | 6
CC(C)(C)NC(=O)CN(Cc1ccc2c(c1)OCO2)C(=O)CNS(=O)(=O)c1ccc(F)cc1 | 22 | 11 | 27* | 1 | 3 | -18
Cn1c(SCC(=O)c2cc(Cl)c(Cl)s2)nnc1-c1ccco1 | -12 | -11 | 19* | 6 | -1 | 6
O=C(NCC1CCCN(C(=O)c2cccc(C(F)(F)F)c2)C1)c1ccc(F)cc1 (stereo unspecified) | 8 | 13 | -1 | -2 | 2 | -8
COc1ccc(NC(=O)Nc2ccc3c(c2)N(C)C(=O)CS3)cc1Cl | -2 | 31* | -24 | 9 | 7 | 28*
CS(=O)(=O)c1ccc(C(=O)OCC(=O)Nc2cccc(S(=O)(=O)N3CCCC3)c2)cc1 | -1 | 0 | 2 | 1 | 2 | 6
CC(C)(Oc1ccc(CCNC(=O)c2ccc(-c3ccc(Cl)cc3)o2)cc1)C(=O)O | 11 | 9 | -9 | 3 | 3 | 1
COc1ccc(/C=C2/SC(=O)N(CC(=O)NCCC(C)C)C2=O)cc1OC | 16 | 8 | 1 | 3 | 0 | -7
Cc1ccc(S(=O)(=O)N2CCCC(C(=O)N3CCCc4ccccc43)C2)cc1 (stereo unspecified) | 13 | 4 | -2 | -1 | 0 | -5
CCC(=O)Nc1ccc(NC(=O)c2ccco2)cc1 | 14 | -6 | 4 | -2 | 0 | -18
FC(F)(F)c1cc(Cl)c2nc(-c3ccccc3)c(Cc3ccsc3)n2c1 | -6 | -5 | 7 | 0 | -1 | 15
CN1CCN(CCCNC(=O)c2cc3c(=O)n(C)c4ccccc4c3s2)CC1 | -7 | 2 | -5 | -1 | 0 | 29*
O=C(CCNC(=O)c1ccc([N+](=O)[O-])cc1)NNC(=O)c1ccccc1F | 16 | -3 | 1 | 1 | 1 | -16
CCN(CC)CCC(C)OC(c1ccccc1)c1ccccc1 (stereo unspecified) | 3 | 38* | -33 | -13 | 0 | -7
CCOCCN1CCN(C2c3ccccc3CSc3ccccc32)CC1 (stereo unspecified) | 2 | 100* | -30 | -20 | 0 | 0
CC(OC(=O)CNC(=O)c1cccs1)C(=O)Nc1ccc(S(N)(=O)=O)cc1 (stereo unspecified) | -3 | 7 | 2 | 0 | 1 | -9
O=C(COc1ccc([N+](=O)[O-])cc1)Nc1ccncc1 | -16 | -17 | 1 | 4 | 0 | 16
O=C(NCC1CCCO1)C1CCC(=O)N1Cc1ccccc1Cl (stereo unspecified) | -5 | -3 | 0 | 1 | 0 | 25*

Bioassay records deposited in PubChem by The Scripps Research Institute Molecular Screening Center.
